Laboratory results reported in ChEMBL document CHEMBL4316616, “Efficacy of TLR7 agonistic imidazoquinoline as immunochemotherapeutic agent against P. Berghei ANKA infected rodent host” (Bioorg Med Chem Lett, 2019).
Calls of active or inactive are those of the source. No cut-off for these calls is given here.

Tests used:
Plasmodium berghei [1] = assay: Antiparasitic activity against Plasmodium berghei ANKA infected in Laca mouse assessed as increase in serum IL-10 level at 10 ug, ip administered for 4 days measured on day 10 by sandwich ELISA; format: functional, organism-based
[2] = Toxicity in Laca mouse infected with Plasmodium berghei ANKA assessed as death at 10 ug, ip administered for 4 days measured on day 15; format: organism-based; details: in vivo, 96 h
Method in brief: (§1)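 Six mice per group received 1x10⁶ parasitized RBCs (P. berghei ANKA) i.p. on D0. TLR7 agonist was given i.p., 0.2 mL/mouse, daily D0–D3. PBS-treated infected and uninfected groups served as controls. Survival was monitored alongside parasitemia from Giemsa-stained thin blood smears.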

Plasmodium berghei [3] = assay: Antiparasitic activity against Plasmodium berghei ANKA infected in Laca mouse assessed as increase in serum IL-12 level at 10 ug, ip administered for 4 days measured on day 10 by sandwich ELISA; format: functional, organism-based
[4] = Toxicity in Laca mouse infected with Plasmodium berghei ANKA assessed as death at 10 ug, ip co-treated with chloroquine for 4 days measured on day 30; details: in vivo, 96 h
Plasmodium berghei [5] = assay: Antiparasitic activity against Plasmodium berghei ANKA infected in Laca mouse assessed as increase in serum IL-27 level at 10 ug, ip administered for 4 days measured on day 10 by sandwich ELISA; format: functional, organism-based
Plasmodium berghei [6] = assay: Antiparasitic activity against Plasmodium berghei ANKA infected in Laca mouse assessed as decrease in Treg cell level in brain at 10 ug, ip co-administered with chloroquine for 4 days measured on day 10 by flow cytometry
Plasmodium berghei [7] = assay: Antiparasitic activity against Plasmodium berghei ANKA infected in Laca mouse assessed as reduction in CD4+ cell level in brain at 10 ug, ip administered for 4 days measured on day 10 and 21 by flow cytometry; format: functional, organism-based
Plasmodium berghei [8] = assay: Antiparasitic activity against Plasmodium berghei ANKA infected in Laca mouse assessed as decrease in serum TNFalpha level at 10 ug, ip administered for 4 days measured on day 10 by sandwich ELISA; format: functional, organism-based
Plasmodium berghei [9] = assay: Antiparasitic activity against Plasmodium berghei ANKA infected in Laca mouse assessed as increase in serum IL-27 level at 10 ug, ip co-administered with chloroquine for 4 days measured on day 10 by sandwich ELISA; format: functional, organism-based
Plasmodium berghei [10] = assay: Antiparasitic activity against Plasmodium berghei ANKA infected in Laca mouse assessed as reduction in CD3+ cell level in brain at 10 ug, ip co-administered with chloroquine for 4 days measured on day 21 by flow cytometry; format: functional, organism-based
Plasmodium berghei [11] = assay: Antiparasitic activity against Plasmodium berghei ANKA infected in Laca mouse assessed as decrease in serum TNFalpha level at 10 ug, ip co-administered with chloroquine for 4 days measured on day 10 by sandwich ELISA; format: functional, organism-based
[12] = Toxicity in Laca mouse infected with Plasmodium berghei ANKA assessed as death at 10 ug, ip co-treated with chloroquine for 4 days measured on day 30; format: organism-based; details: in vivo, 96 h
Method in brief: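 Mice (6/group) were infected i.p. with 1x10⁶ P. berghei ANKA parasitized RBCs on D0. TLR7 agonist was given i.p. plus chloroquine 10 mg/kg orally (0.2 mL/mouse each), daily D0–D3. Survival and parasitemia (Giemsa-stained thin blood smears of individual mice) were followed for about one month.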

Plasmodium berghei [13] = assay: Antiparasitic activity against Plasmodium berghei ANKA infected in Laca mouse assessed as increase in serum IL-12 level at 10 ug, ip co-administered with chloroquine for 4 days measured on day 10 by sandwich ELISA; format: functional, organism-based
Plasmodium berghei [14] = assay: Antiparasitic activity against Plasmodium berghei ANKA infected in Laca mouse assessed as reduction in CD3+ cell level in brain at 10 ug, ip co-administered with chloroquine for 4 days measured on day 10 by flow cytometry; format: functional, organism-based
Plasmodium berghei [15] = assay: Antiparasitic activity against Plasmodium berghei ANKA infected in Laca mouse assessed as reduction in parasitemia at 10 ug, ip co-administered with chloroquine for 4 days measured on day 25 by Giemsa-staining based assay; format: functional, organism-based
[16] = Toxicity in Laca mouse infected with Plasmodium berghei ANKA assessed as death at 10 ug, ip administered for 4 days measured on day 10 and 21; format: organism-based; details: in vivo, 96 h; method in brief: as §1
Plasmodium berghei [17] = assay: Antiparasitic activity against Plasmodium berghei ANKA infected in Laca mouse assessed as reduction in CD8+ cell level in brain at 10 ug, ip co-administered with chloroquine for 4 days measured on day 21 by flow cytometry; format: functional, organism-based
Plasmodium berghei [18] = assay: Antiparasitic activity against Plasmodium berghei ANKA infected in Laca mouse assessed as increase in IFN-gamma level in serum at 10 ug, ip co-administered with chloroquine for 4 days measured on day 10 by sandwich ELISA
Plasmodium berghei [19] = assay: Antiparasitic activity against Plasmodium berghei ANKA infected in Laca mouse assessed as reduction in CD3+ cell level in brain at 10 ug, ip administered for 4 days measured on day 10 by flow cytometry; format: functional, organism-based
Plasmodium berghei [20] = assay: Antiparasitic activity against Plasmodium berghei ANKA infected in Laca mouse assessed as parasitemia at 10 ug, ip co-administered with chloroquine for 4 days measured on day 30 by Giemsa-staining based assay; format: functional
Plasmodium berghei [21] = assay: Antiparasitic activity against Plasmodium berghei ANKA infected in Laca mouse assessed as reduction in CD8+ cell level in brain at 10 ug, ip co-administered with chloroquine for 4 days measured on day 10 by flow cytometry; format: functional, organism-based
Plasmodium berghei [22] = assay: Antiparasitic activity against Plasmodium berghei ANKA infected in Laca mouse assessed as change in Treg cell level in spleen at 10 ug, ip co-administered with chloroquine for 4 days measured on day 10 and 21 by flow cytometry; format: functional, organism-based
Plasmodium berghei [23] = assay: Antiparasitic activity against Plasmodium berghei ANKA infected in Laca mouse assessed as reduction in parasitemia at 10 ug, ip administered for 4 days measured on day 9 by Giemsa-staining based assay; format: functional, organism-based
Plasmodium berghei [24] = assay: Antiparasitic activity against Plasmodium berghei ANKA infected in Laca mouse assessed as increase in IFN-gamma level in serum at 10 ug, ip administered for 4 days measured on day 10 by sandwich ELISA
Plasmodium berghei [25] = assay: Antiparasitic activity against Plasmodium berghei ANKA infected in Laca mouse assessed as increase in CD3+ cell level in spleen at 10 ug, ip administered for 4 days measured on day 10 by flow cytometry; format: functional, organism-based
Plasmodium berghei [26] = assay: Antiparasitic activity against Plasmodium berghei ANKA infected in Laca mouse assessed as increase in CD3+ cell level in spleen at 10 ug, ip co-administered with chloroquine for 4 days measured on day 10 by flow cytometry; format: functional, organism-based
Plasmodium berghei [27] = assay: Antiparasitic activity against Plasmodium berghei ANKA infected in Laca mouse assessed as increase in Treg cell level in brain at 10 ug, ip co-administered with chloroquine for 4 days measured on day 21 by flow cytometry; format: functional, organism-based
Plasmodium berghei [28] = assay: Antiparasitic activity against Plasmodium berghei ANKA infected in Laca mouse assessed as increase in Treg cell level in brain at 10 ug, ip administered for 4 days measured on day 10 by flow cytometry; format: functional, organism-based
[29] = Toxicity in Laca mouse infected with Plasmodium berghei ANKA assessed as death at 10 ug, ip administered for 4 days measured on day 9; format: organism-based; details: in vivo, 96 h; method in brief: as §1
Plasmodium berghei [30] = assay: Antiparasitic activity against Plasmodium berghei ANKA infected in Laca mouse assessed as increase in Treg cell level in spleen at 10 ug, ip administered for 4 days measured on day 10 and 21 by flow cytometry; format: functional, organism-based
Plasmodium berghei [31] = assay: Antiparasitic activity against Plasmodium berghei ANKA infected in Laca mouse assessed as reduction in parasitemia at 10 ug, ip co-administered with chloroquine for 4 days measured on day 23 by Giemsa-staining based assay; format: functional, organism-based
[32] = Toxicity in Laca mouse infected with Plasmodium berghei ANKA assessed as death at 10 ug, ip co-treated with chloroquine for 4 days measured on day 30; details: in vivo, 96 h; remark: listed apart in the source
Plasmodium berghei [33] = assay: Antiparasitic activity against Plasmodium berghei ANKA infected in Laca mouse assessed as parasitemia at 10 ug, ip administered for 4 days measured on day 7 by Giemsa-staining based assay; format: functional
Plasmodium berghei [34] = assay: Antiparasitic activity against Plasmodium berghei ANKA infected in Laca mouse assessed as reduction in CD4+ cell level in brain at 10 ug, ip co-administered with chloroquine for 4 days measured on day 10 and 21 by flow cytometry; format: functional, organism-based
Plasmodium berghei [35] = assay: Antiparasitic activity against Plasmodium berghei ANKA infected in Laca mouse assessed as increase in Treg cell level in spleen at 10 ug, ip co-administered with chloroquine for 4 days measured on day 21 by flow cytometry; format: functional, organism-based
Plasmodium berghei [36] = assay: Antiparasitic activity against Plasmodium berghei ANKA infected in Laca mouse assessed as reduction in CD8+ cell level in brain at 10 ug, ip administered for 4 days measured on day 10 by flow cytometry; format: functional, organism-based
Plasmodium berghei [37] = assay: Antiparasitic activity against Plasmodium berghei ANKA infected in Laca mouse assessed as increase in serum IL-10 level at 10 ug, ip co-administered with chloroquine for 4 days measured on day 10 by sandwich ELISA; format: functional, organism-based
Plasmodium berghei [38] = assay: Antiparasitic activity against Plasmodium berghei ANKA infected in Laca mouse assessed as reduction in CD4+ cell level in brain at 10 ug, ip co-administered with chloroquine for 4 days measured on day 21 by flow cytometry; format: functional, organism-based
[39] = Toxicity in Laca mouse infected with Plasmodium berghei ANKA assessed as body weight loss at 10 ug, ip administered for 4 days; format: organism-based; details: in vivo, 96 h

In the case of CCCCc1nc2c(N)nc3ccccc3c2n1Cc1ccccc1, the Activity (Plasmodium berghei [1]) is reported as “Active”, the Activity [2] is reported as “Toxic” and the Activity (Plasmodium berghei [3]) is reported as “Active”. The Activity [4] was “Toxic”, the Activity (Plasmodium berghei [5]) was “Active” and the Activity (Plasmodium berghei [6]) was “Active”. The Activity (Plasmodium berghei [7]) was “Active”, the Activity (Plasmodium berghei [8]) was “Active” and the Activity (Plasmodium berghei [9]) was “Active”. For the same compound, the Activity (Plasmodium berghei [10]) was “inactive”, the Activity (Plasmodium berghei [11]) was “Active” and the Activity [12] was “Toxic”. For the same compound, the Activity (Plasmodium berghei [13]) was “Active”, the Activity (Plasmodium berghei [14]) was “Active” and the Activity (Plasmodium berghei [15]) was “inactive”. For the same compound, the Activity [16] was “Toxic”, the Activity (Plasmodium berghei [17]) was “inactive” and the Activity (Plasmodium berghei [18]) was “Active”. The Activity (Plasmodium berghei [19]) was “Active”, the Activity (Plasmodium berghei [20]) was 11.65% and the Activity (Plasmodium berghei [21]) was “Active”. For the same compound, the Activity (Plasmodium berghei [22]) was “Active”, the Activity (Plasmodium berghei [23]) was “Active” and the Activity (Plasmodium berghei [24]) was “Active”. The Activity (Plasmodium berghei [25]) was “Active”, the Activity (Plasmodium berghei [26]) was “Active” and the Activity (Plasmodium berghei [27]) was “Active”. For the same compound, the Activity (Plasmodium berghei [28]) was “Active”, the Activity [29] was “Toxic” and the Activity (Plasmodium berghei [30]) was “Active”. The Activity (Plasmodium berghei [31]) was “Active”, the Activity [32] was “Toxic” and the Activity (Plasmodium berghei [33]) was 5.7%. The Activity (Plasmodium berghei [34]) was “Active”, the Activity (Plasmodium berghei [35]) was “Active” and the Activity (Plasmodium berghei [36]) was “Active”. For the same compound, the Activity (Plasmodium berghei [37]) was “Active”, the Activity (Plasmodium berghei [38]) was “inactive” and the Activity [39] was “Toxic”.
